Results from ChEMBL document CHEMBL5705905, “Pharmacological targeting of kinases MST1 and MST2 augments tissue repair and regeneration” (Sci Transl Med, 2016).

Legend:
[1] = molecular target: ALK tyrosine kinase receptor (Homo sapiens) (UniProt Q9UM73); assay: Inhibition of ALK (unknown origin) assessed as remaining activity at 1 uM by Kinome scan method relative to control
Summary of the method: (§1)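 Active-site-dependent competition-binding (KINOMEscan) panel of 468 kinases, test compound at 1 μM (from a 10 mM DMSO stock). Read-out is ctrl% = (test signal − positive control signal)/(negative control signal − positive control signal) × 100. DMSO is the negative control (100%) and a control compound is the positive control (0%). Lower ctrl% means tighter binding.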

[2] = molecular target: Ephrin type-A receptor 7 (Homo sapiens) (UniProt Q15375); assay: Inhibition of EPHA7 (unknown origin) assessed as remaining activity at 1 uM by Kinome scan method relative to control
Ephrin type-A receptor 7 (Homo sapiens), sequence (Q15375 28-998 limits assumed): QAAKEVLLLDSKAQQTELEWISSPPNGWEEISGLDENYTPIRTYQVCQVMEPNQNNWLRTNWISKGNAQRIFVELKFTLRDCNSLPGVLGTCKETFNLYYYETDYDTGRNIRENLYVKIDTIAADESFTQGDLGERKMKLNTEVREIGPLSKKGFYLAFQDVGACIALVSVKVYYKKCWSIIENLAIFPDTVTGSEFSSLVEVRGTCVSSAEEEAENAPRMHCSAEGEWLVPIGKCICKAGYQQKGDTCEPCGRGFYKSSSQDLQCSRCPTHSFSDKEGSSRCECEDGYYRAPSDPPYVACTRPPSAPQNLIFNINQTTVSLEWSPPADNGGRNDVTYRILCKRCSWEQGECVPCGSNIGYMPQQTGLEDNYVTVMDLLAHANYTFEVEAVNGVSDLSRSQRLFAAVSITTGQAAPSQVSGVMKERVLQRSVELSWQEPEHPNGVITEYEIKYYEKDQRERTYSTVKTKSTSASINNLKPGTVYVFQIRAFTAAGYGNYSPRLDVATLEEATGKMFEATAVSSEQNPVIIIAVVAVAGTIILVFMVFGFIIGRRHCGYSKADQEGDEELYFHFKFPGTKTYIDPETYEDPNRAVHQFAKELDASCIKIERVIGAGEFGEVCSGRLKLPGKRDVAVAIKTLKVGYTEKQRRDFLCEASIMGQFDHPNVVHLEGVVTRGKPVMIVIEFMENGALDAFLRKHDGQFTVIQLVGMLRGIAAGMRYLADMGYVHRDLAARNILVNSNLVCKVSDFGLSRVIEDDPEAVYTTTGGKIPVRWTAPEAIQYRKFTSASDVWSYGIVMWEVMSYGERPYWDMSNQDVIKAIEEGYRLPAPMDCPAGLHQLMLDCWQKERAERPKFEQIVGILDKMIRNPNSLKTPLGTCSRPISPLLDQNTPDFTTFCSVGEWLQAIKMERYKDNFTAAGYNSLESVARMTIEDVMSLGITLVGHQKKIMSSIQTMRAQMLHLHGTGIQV

[3] = molecular target: Myosin-IIIb (Homo sapiens) (UniProt Q8WXR4); assay: Inhibition of MYO3B (unknown origin) assessed as remaining activity at 1 uM by Kinome scan method relative to control
[4] = Acute toxicity in wild-type mouse assessed as cell proliferation in kidney at 3 mg/kg,ip administrated daily for 7 days by Ki67 staining; assay type: organism-based; details: in vivo, 168 h, time 7 day
Summary of the method: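 Wild-type mice received vehicle or 3 mg/kg i.p. daily for 7 days. Ki67 staining of sections from various tissues with quantification of positive cells, n = 6; means ± SD, Student's t test. Daily weights, physical activity and serum chemistry were also monitored.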

[5] = molecular target: Receptor-interacting serine/threonine-protein kinase 1 (Homo sapiens) (UniProt Q13546); assay: Inhibition of RIPK1 (unknown origin) assessed as remaining activity at 1 uM by Kinome scan method relative to control
Receptor-interacting serine/threonine-protein kinase 1 (Homo sapiens), sequence (Q13546 whole entry, canonical isoform): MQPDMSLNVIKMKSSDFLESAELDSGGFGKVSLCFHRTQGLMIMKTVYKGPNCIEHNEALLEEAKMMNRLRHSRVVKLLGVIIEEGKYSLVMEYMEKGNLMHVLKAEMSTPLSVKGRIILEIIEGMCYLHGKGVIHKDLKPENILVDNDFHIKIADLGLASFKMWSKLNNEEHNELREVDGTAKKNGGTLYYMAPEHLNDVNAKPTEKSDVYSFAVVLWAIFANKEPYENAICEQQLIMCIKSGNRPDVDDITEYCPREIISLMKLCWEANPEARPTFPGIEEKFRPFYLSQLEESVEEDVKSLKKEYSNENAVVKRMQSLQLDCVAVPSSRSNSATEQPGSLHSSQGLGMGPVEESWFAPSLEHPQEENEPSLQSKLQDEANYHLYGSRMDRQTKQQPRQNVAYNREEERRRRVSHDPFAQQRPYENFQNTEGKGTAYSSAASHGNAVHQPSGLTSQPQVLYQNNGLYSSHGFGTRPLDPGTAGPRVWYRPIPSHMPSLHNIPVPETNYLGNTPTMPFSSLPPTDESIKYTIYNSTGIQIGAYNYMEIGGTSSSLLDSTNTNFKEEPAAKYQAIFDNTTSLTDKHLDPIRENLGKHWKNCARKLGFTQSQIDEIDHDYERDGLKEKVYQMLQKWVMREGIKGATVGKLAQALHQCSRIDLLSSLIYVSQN

[6] = molecular target: Phosphatidylinositol 4,5-bisphosphate 3-kinase catalytic subunit alpha isoform (Homo sapiens, UniProt P42336, H1047L); assay: Binding affinity to PIK3CA H1047L mutant (unknown origin) assessed as dissociation constant
[7] = molecular target: Atypical kinase COQ8B, mitochondrial (Homo sapiens) (UniProt Q96D53); assay: Inhibition of ADCK4 (unknown origin) assessed as remaining activity at 1 uM by Kinome scan method relative to control; summary of the method: as §1
[8] = molecular target: Phosphorylase b kinase gamma catalytic chain, skeletal muscle/heart isoform (Homo sapiens) (UniProt Q16816); assay: Inhibition of PHKG1 (unknown origin) assessed as remaining activity at 1 uM by Kinome scan method relative to control
Mus musculus = assay: Protection against APAP induced liver injury in mouse assessed as increase in survival rate at 1 mg/kg, ip administered at 2.5 hrs in the presence of NAC […]; assay type: functional
Summary of the method: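 Wild-type mice given oral APAP 400 mg/kg, then i.p. vehicle, NAC 250 mg/kg, 1 mg/kg test agent, or NAC plus test agent at 1.5 or 2.5 h. Mortality was tracked with n = 10–11 per group, Mantel-Cox test. Separately, TUNEL was done on liver after 200 mg/kg APAP with treatment at 2.5 h.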

[9] = molecular target: Testis-specific serine/threonine-protein kinase 1 (Homo sapiens) (UniProt Q9BXA7); assay: Inhibition of TSSK1B (unknown origin) assessed as remaining activity at 1 uM by Kinome scan method relative to control
Testis-specific serine/threonine-protein kinase 1 (Homo sapiens), sequence (Q9BXA7 whole entry): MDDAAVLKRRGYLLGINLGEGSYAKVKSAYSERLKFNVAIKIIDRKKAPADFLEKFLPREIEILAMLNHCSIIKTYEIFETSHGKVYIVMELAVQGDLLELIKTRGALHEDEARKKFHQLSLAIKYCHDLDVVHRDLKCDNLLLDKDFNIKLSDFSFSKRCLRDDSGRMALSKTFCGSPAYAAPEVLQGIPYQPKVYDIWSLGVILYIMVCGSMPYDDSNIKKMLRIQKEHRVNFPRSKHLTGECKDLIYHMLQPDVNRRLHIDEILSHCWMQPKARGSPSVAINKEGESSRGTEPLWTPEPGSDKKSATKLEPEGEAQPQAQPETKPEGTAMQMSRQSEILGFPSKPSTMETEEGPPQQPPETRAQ

[10] = molecular target: T1, Serine/threonine-protein kinase 3 (Homo sapiens, UniProt Q13188); assay: Inhibition of recombinant His-tagged full-length MST2 (unknown origin) expressing in Escherichia coli assessed as MOB1a phosphorylation level incubated for 30 min in the presence of 10 uM ATP by immunoblot analysis
T1 sequence (Q13188 whole entry): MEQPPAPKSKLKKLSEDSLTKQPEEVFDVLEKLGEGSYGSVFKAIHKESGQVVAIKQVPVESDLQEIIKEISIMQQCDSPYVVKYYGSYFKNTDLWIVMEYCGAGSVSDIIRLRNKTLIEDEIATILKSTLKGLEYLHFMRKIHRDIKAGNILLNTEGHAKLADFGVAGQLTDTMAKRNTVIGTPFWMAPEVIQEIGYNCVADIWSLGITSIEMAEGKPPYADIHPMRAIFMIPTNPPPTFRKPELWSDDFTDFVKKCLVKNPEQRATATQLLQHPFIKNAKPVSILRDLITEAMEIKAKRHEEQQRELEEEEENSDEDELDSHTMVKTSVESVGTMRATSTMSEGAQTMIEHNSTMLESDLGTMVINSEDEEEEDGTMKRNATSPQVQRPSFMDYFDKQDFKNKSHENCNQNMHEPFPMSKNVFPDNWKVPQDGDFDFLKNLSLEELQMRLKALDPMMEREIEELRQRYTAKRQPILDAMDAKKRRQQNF

[11] = molecular target: Serine/threonine-protein kinase PRP4 homolog (Homo sapiens) (UniProt Q13523); assay: Inhibition of PRP4 (unknown origin) assessed as remaining activity at 1 uM by Kinome scan method relative to control
[12] = molecular target: Homeodomain-interacting protein kinase 2 (Homo sapiens) (UniProt Q9H2X6); assay: Inhibition of HIPK2 (unknown origin) assessed as remaining activity at 1 uM by Kinome scan method relative to control
Homeodomain-interacting protein kinase 2 (Homo sapiens), sequence (Q9H2X6 whole entry, looked up): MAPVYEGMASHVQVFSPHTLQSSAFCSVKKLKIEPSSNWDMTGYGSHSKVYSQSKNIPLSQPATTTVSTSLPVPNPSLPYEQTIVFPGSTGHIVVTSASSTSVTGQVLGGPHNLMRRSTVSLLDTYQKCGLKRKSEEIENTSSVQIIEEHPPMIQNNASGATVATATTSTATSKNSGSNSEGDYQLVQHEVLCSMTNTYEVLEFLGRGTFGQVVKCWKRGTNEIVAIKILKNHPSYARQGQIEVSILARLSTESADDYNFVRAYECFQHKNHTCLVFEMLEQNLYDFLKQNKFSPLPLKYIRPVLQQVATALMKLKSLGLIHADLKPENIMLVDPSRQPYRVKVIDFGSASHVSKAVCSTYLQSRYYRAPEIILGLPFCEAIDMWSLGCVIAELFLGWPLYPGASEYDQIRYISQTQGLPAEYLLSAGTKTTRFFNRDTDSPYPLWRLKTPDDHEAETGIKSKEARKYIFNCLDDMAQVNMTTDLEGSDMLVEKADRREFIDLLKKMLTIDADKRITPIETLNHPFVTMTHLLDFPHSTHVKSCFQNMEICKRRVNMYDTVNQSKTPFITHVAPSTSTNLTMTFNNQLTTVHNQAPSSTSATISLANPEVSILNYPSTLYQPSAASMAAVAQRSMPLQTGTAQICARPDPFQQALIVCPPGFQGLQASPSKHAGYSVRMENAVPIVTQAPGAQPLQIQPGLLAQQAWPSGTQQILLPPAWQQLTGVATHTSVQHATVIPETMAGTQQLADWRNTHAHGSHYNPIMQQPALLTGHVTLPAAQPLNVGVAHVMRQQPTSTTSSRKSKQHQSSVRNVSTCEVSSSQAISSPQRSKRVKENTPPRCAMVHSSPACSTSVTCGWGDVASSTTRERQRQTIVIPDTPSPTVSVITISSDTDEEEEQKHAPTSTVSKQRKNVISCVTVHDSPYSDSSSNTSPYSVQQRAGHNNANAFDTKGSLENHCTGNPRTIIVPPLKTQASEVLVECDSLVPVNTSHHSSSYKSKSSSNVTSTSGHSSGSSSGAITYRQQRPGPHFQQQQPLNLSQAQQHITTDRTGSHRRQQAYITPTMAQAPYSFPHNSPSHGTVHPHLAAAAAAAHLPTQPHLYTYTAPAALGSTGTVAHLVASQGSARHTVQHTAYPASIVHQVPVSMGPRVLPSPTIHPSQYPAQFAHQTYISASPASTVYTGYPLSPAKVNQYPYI

[13] = molecular target: Dual specificity mitogen-activated protein kinase kinase 7 (Homo sapiens) (UniProt O14733); assay: Inhibition of MKK7 (unknown origin) assessed as remaining activity at 1 uM by Kinome scan method relative to control
Aurora kinase B = Aurora kinase B (Homo sapiens, UniProt Q96GD4); assay: Inhibition of AURKB (unknown origin) assessed as remaining activity at 1 uM by Kinome scan method relative to control; summary of the method: as §1
Aurora kinase B, sequence (Q96GD4 whole entry): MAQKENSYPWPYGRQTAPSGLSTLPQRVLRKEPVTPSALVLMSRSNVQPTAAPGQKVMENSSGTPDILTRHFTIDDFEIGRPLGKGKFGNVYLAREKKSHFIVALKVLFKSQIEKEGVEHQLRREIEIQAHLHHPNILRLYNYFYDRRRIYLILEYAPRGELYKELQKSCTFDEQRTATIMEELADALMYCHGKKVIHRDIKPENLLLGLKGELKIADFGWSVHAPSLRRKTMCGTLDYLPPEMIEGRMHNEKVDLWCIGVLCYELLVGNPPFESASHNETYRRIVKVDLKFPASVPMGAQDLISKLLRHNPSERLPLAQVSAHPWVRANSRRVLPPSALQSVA

[14] = molecular target: Tyrosine-protein kinase JAK1 (Homo sapiens, UniProt P23458); assay: Inhibition of JAK1 JH2domain-pseudokinase (unknown origin) in presence of ATP by enzymatic assay
Tyrosine-protein kinase JAK1, sequence (P23458 whole entry): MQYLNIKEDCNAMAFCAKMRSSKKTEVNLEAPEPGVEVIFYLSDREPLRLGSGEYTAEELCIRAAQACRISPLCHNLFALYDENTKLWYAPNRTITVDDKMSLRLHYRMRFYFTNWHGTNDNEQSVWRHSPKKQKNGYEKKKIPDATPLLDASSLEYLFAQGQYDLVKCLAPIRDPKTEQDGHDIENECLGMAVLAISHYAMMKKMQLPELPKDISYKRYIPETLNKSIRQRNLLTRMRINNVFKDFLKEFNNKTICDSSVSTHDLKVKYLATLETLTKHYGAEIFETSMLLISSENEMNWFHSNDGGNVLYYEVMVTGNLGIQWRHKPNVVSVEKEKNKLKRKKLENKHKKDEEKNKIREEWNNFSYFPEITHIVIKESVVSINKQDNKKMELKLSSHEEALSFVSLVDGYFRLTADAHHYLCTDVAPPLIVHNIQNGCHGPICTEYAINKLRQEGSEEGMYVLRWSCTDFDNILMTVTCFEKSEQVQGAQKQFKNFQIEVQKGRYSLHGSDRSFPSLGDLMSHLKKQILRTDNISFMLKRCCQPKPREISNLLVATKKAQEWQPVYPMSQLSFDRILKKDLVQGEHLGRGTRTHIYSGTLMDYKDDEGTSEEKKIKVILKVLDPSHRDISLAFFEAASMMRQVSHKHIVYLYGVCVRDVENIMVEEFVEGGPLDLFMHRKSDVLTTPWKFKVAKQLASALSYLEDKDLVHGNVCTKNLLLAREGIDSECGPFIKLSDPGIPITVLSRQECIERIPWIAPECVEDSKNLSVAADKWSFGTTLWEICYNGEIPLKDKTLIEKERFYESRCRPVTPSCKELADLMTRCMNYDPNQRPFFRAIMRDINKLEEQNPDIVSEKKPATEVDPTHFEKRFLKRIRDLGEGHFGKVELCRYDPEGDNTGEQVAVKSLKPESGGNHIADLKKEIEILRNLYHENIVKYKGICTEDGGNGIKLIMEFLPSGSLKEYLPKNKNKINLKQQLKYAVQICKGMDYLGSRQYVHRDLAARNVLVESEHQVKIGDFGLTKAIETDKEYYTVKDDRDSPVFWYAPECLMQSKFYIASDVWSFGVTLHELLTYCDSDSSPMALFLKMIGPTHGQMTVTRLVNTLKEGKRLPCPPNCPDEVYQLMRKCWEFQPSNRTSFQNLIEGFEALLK

[15] = molecular target: T2, Serine/threonine-protein kinase 4 (Homo sapiens, UniProt Q13043); assay: Binding affinity to MST1 (unknown origin) assessed as dissociation constant
T2 sequence (Q13043 whole entry): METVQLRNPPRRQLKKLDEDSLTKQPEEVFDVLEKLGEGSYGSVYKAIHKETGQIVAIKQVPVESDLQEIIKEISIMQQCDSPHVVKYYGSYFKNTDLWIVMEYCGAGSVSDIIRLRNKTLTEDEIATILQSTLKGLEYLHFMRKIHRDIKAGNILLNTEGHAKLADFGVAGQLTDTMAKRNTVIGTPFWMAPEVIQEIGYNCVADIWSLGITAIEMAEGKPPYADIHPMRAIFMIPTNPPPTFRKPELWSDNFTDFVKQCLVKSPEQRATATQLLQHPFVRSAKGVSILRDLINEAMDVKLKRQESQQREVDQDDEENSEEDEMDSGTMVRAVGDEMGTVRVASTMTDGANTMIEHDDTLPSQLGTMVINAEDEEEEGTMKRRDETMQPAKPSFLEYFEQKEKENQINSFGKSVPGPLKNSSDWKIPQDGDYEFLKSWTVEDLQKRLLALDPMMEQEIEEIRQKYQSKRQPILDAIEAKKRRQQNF

[16] = test system: Epidermal growth factor receptor (Homo sapiens), P00533 [G719S]; assay: Inhibition of EGFR G719S mutant (unknown origin) assessed as remaining activity at 1 uM by Kinome scan method relative to control
[17] = molecular target: Serine/threonine-protein kinase pim-3 (Homo sapiens) (UniProt Q86V86); assay: Inhibition of PIM3 (unknown origin) assessed as remaining activity at 1 uM by Kinome scan method relative to control

Which Activity [1] does the source give for `CN1C(=O)c2sccc2N(C)c2nc(Nc3ccc(S(N)(=O)=O)cc3)ncc21` here?
The Activity was 94%.

And the Activity [2]?
Its Activity is 98%.

What about the Activity [3] of the same compound?
Its Activity is 100%.

And the Activity [4]?
The Activity was “Non-Toxic”.

And the Activity [5]?
Its Activity is 100%.

What about the Kd [6] of the same compound?
Its Kd is 34 nM.

What about the Activity [7] of the same compound?
Its Activity is 79%.

What about the Activity [8] of the same compound?
Its Activity is 100%.

And the Activity (Mus musculus)?
The Activity was roughly 40%.

And the Activity [9]?
Its Activity is 100%.

What about the IC50 [10] of the same compound?
Its IC50 is 34 nM.

And the Activity [11]?
The Activity was 97%.

And the Activity [12]?
Its Activity is 96%.

What about the Activity [13] of the same compound?
Its Activity is 96%.

What about the Activity (Aurora kinase B) of the same compound?
Its Activity is 3.4%.

And the IC50 [14]?
The IC50 was 38.7 nM.

What about the Kd [15] of the same compound?
The Kd was 17 nM.

What about the Activity [16] of the same compound?
Its Activity is 78%.

And the Activity [17]?
The Activity was 100%.
